Experimental data taken from article PMC5226292 (Pharmacology Research & Perspectives, 2016).
Entries after “also recorded” stand apart in the source; their conditions may differ.

Key:
individuals with T2D = details: oral, 12 weeks, ref Araki et al. 2012, Burant et al. 2012; cited from earlier work
[1] = tested on: primary islets from GPR40 KO mice; experiment: Insulin secretion from isolated GPR40 KO mouse islets; assay type: cell-based; details: 11.2 mmol/L glucose, 90 min
Method in brief: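 Islets from 2–3-month-old male GPR40 KO mice were purified on a Histopaque-1100 gradient and cultured overnight in RPMI-1640 with 10% FBS and antibiotics. They were preincubated 30 min in EBSS with 0.1% BSA and 2.8 mmol/L glucose. Islets were then incubated 90 min with 2.8 or 11.2 mmol/L glucose plus rising test compound levels (6 batches of 4 islets per condition). Linoleic acid and GLP-1(7-36) amide served as controls. Insulin was measured by ECL, expressed as fold over vehicle, and compared by ANOVA with Dunnett's test.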

STZ-treated DIO mice = experiment: Glycemic control in STZ-treated DIO mice; assay type: in vivo, mouse; details: for glucose AUC during OGTTs on days 7 and 14: oral once daily, LY2881835 30 mg/kg, sitagliptin 3 mg/kg
Method in brief: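 Male DIO mice aged 5–6 months got IP streptozotocin 50 mg/kg twice in one week. Two weeks later, mice with 9 am glucose of 180–300 mg/dL were randomized by body weight and glucose. Dosing was oral, once daily for 16 days: test compound 30 mg/kg given 30 min and sitagliptin 3 mg/kg 60 min before OGTTs on days 1, 7 and 14. Glucose was sampled at 0–120 min and glucose AUC calculated; 7 per group, with age-matched non-STZ mice included.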

Zucker fa/fa rats = experiment: Glycemic control in fatty Zucker fa/fa rats; assay type: in vivo, rat; details: oral once daily, LY2881835 1 mg/kg, rosiglitazone 3 mg/kg
Method in brief: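 Male Zucker fa/fa rats aged 2–3 months were acclimated for 2 weeks and randomized by body weight and glucose (n = 6/group). Test compound 1 mg/kg, rosiglitazone 3 mg/kg or vehicle was given orally once daily for 21 days. OGTTs on days 1 and 21 sampled blood at 0, 10, 20, 40 and 60 min, averaging two readings. Age-matched lean rats were included.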

GPR40 KO mice = experiment: OGTT in GPR40 KO mice; assay type: in vivo, mouse; details: oral 30 mg/kg, 60 min before OGTT, versus vehicle
Method in brief: (§1)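 Chow-fed male mice aged 2–3 months (WT, GPR40 KO or GPR120 KO) were fasted overnight from about 1600 and randomized at about 0800 by fasting glucose and body weight. Oral test compound 30 mg/kg or vehicle (0.5% methylcellulose, 0.25% Tween-80) was given 60 min before oral glucose 2 g/kg. Tail-blood glucose was read by glucometer at 0, 15, 30, 60 and 120 min, averaging two readings, and analysed by repeated-measures ANOVA.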

[2] = tested on: nuclear hormone receptors, other G-protein-coupled receptors (GPCRs) and enzyme targets; experiment: Broad range of assays: nuclear hormone receptors, other GPCRs and enzyme targets; details: data not shown
hGPR40 = hGPR40 (Homo sapiens, UniProt O14842); experiment: Calcium flux assay; assay type: cell-based
WT mice = experiment: OGTT in WT mice; assay type: in vivo, mouse; details: oral 30 mg/kg, 60 min before OGTT, versus vehicle
Method in brief: as §1

[3] = tested on: diet-induced obese (DIO) mice; experiment: Glycemic control in DIO mice; assay type: in vivo, mouse; details: oral 10 mg/kg once daily
Method in brief: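 Male DIO mice aged 5–6 months were acclimated for 2 weeks and randomized by body weight and fasting blood glucose. They received oral test compound at 10 mg/kg or vehicle (0.5% methylcellulose, 0.25% Tween-80) once daily for 15 days, dosed 60 min before oral glucose. OGTTs on days 1 and 15 sampled tail blood at 0, 15, 30, 60 and 120 min by glucometer, averaging two readings.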

[4] = tested on: primary islets from WT mice; experiment: Insulin secretion from isolated WT mouse islets; assay type: cell-based; details: 11.2 mmol/L glucose, 90 min
Method in brief: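 Islets came from 2-3-month-old male wild-type C57BL/6 mice and were purified on a Histopaque-1100 gradient. They were exposed to test compound, or linoleic acid as reference ligand, in 11.2 mmol/L glucose. Insulin secretion is expressed as fold over vehicle, analysed by ANOVA with Dunnett's comparison.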

[5] = Compound exposure in lean mice; assay type: in vivo, mouse; details: single oral dose 10 mg/kg, over 8 h
Method in brief: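 Male ICR mice; single oral dose in 0.5% methylcellulose/0.25% Tween-80. EDTA-plasma collected by retro-orbital bleed at 0.5, 1, 2, 4 and 8 h post-dose. Total circulating test compound measured by LC-MS.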

normal ICR mice = experiment: IPGTT in lean ICR mice; assay type: in vivo, mouse
Method in brief: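 Male ICR mice aged 9-10 weeks were fasted overnight (about 1600 to 0800) and randomized by fasting glucose and body weight. Test compound or vehicle (0.5% methylcellulose/0.25% Tween-80) was given orally 60 min before IP glucose. Serum was sampled at 0, 3, 6 and 15 min and assayed with a Mesoscale rat/mouse insulin kit.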

Chain of hGPR40 (O14842 whole entry): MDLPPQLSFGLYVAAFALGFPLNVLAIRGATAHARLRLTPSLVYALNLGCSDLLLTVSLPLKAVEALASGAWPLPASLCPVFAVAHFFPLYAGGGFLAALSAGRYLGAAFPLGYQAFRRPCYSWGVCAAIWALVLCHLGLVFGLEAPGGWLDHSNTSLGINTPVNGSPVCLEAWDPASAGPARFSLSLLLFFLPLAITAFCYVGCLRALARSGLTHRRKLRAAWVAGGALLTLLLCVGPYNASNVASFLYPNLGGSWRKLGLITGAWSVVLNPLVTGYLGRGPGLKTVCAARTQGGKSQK

Cc1cc(OCCCS(C)(=O)=O)cc(C)c1-c1cccc(COc2ccc3c(c2)OC[C@H]3CC(=O)O)c1 [TAK‐875]
HbA1c reduction (individuals with T2D): superior to historical data with DPPIV inhibitors and comparable with that of sulfonylureas

CCCCC/C=C\C/C=C\CCCCCCCC(=O)O [linoleic acid, reference compound]
insulin secretion in GPR40 KO primary islets [1]: a reduction in insulin secretion was seen | insulin secretion in GPR40 KO primary islets ([1]; listed as LA): No insulin secretion

N[C@@H](CC(=O)N1CCn2c(nnc2C(F)(F)F)C1)Cc1cc(F)c(F)cc1F [sitagliptin, reference compound]
glucose AUC during OGTTs on days 7 and 14 (STZ-treated DIO mice): Results are similar

CN(CCOc1ccc(CC2SC(=O)NC2=O)cc1)c1ccccn1 (stereo not shown) [rosiglitazone, Rosiglitazone]
blood glucose during OGTT on day 1 (Zucker fa/fa rats): no glucose lowering

CC#C[C@@H](CC(=O)O)c1ccc(OCc2ccc(CN3CCC4(C=Cc5ccccc54)CC3)cc2)cc1 [LY2881835, (3S)‐3‐(4‐{[4‐(1′H‐spiro[indene‐1,4′‐piperidin]‐1′‐ylmethyl)benzyl]oxy}phenyl)hex‐4‐ynoic acid]
blood glucose during OGTT after a single treatment (STZ-treated DIO mice; oral 30 mg/kg, day 1): lowered blood glucose | glucose AUC during OGTTs on days 7 and 14 (STZ-treated DIO mice): Results are similar | glucose levels during OGTT (GPR40 KO mice): had no effect on glucose levels | signals in assay systems not expressing GPR40 [2]: No positive signals were detected | insulin secretion in GPR40 KO primary islets [1]: Enhanced insulin secretion was absent; also recorded: No insulin secretion | EC50 (hGPR40): 164 ± 94 nM | glucose levels during OGTT (WT mice): significant glucose lowering | hypoglycemia [3]: no evidence of hypoglycemia was observed | fasting glucose levels at time 0 of the OGTTs ([3]; 60 min after administration): significantly reduced | glucose levels during OGTTs ([3]; OGTTs on days 1 and 15): Significant reductions in glucose levels | insulin secretion in WT primary islets [4]: statistically significant increase in insulin secretion | plasma concentration time course [5]: peaked and remained elevated at 15, 30, and 60 min followed by a slight decrease in levels throughout the 8 h study | insulin AUC during IPGTT (normal ICR mice; oral 10 mg/kg dose group, versus vehicle): statistically significant enhancement in insulin AUC | insulin secretion during IPGTT (normal ICR mice; oral 0.3, 1, 3 and 10 mg/kg, 60 min before IP glucose 2 g/kg): clear dose‐dependent enhancement in insulin secretion
